High-throughput results (PubChem)
Most compounds without a hit are left out; they make up all but 2.1% or so of the library.
PAX8 reporter – inhibitors of PAX8 transcriptional activity in RMG-I cells | RMG-I TPO-luciferase reporter, SteadyGlo, 24 h | inhibition, % at 12.6 µM | actives 1.2% (n = 360,000) | AID 652154;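 active = mean replicate inhibition at least 60% with every replicate also reaching 60%; inconclusive = only one of the two criteria is met; inactive = mean below 60% and not all replicates reaching 60%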;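 note: luciferase light reporting Pax8 driven TPO promoter activity; plate controls were median of neutral control wells for no effect and mitoxantrone controls for full effect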
GSIS activator – GLuc luminescence reporter in INS-1E cells, primary screen for activators of glucose-dependent secretion of insulin; activation, % at 16.6 µM; actives 0.61% (n = 370,000); INS-1E GLuc reporter insulin secretion, 2-3 h;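 active = lowest replicate activation of at least 40%, so every replicate reaches that level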;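 note: 0% = median of neutral control wells and 100% = median of IBMX positive control wells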
PGC1a acetyl inh – modulators of PGC1a acetylation. AID 651687. U2OS PGC1a acetylation, AlphaScreen anti-acetyl-lysine; with virally co-expressed GCN5 acetyltransferase. actives 0.17% (n = 350,000). inhibition, % at 15.6 µM;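 active = every replicate shows inhibition of at least 40%; inconclusive = mean inhibition at least 40% but some replicate below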;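 note: 0% = neutral control wells and 100% = positive control wells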
MLL AF4-AF9 inh – inhibitors of human MLL-AF4/AF9 interaction | actives 0.47% (n = 350,000) | AlphaScreen, biotin-AF4 peptide binding to FLAG-AF9 | P42568 | inhibition, % at 10 µM;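 active = every replicate reaching a set inhibition limit, whatever the replicate mean, cut at about 25% in these data; inconclusive = mean inhibition reaches that limit but some replicates miss it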;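 note: 0% = plate neutral control median and 100% = total signal loss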
Target sequence (P42568 whole entry, looked up): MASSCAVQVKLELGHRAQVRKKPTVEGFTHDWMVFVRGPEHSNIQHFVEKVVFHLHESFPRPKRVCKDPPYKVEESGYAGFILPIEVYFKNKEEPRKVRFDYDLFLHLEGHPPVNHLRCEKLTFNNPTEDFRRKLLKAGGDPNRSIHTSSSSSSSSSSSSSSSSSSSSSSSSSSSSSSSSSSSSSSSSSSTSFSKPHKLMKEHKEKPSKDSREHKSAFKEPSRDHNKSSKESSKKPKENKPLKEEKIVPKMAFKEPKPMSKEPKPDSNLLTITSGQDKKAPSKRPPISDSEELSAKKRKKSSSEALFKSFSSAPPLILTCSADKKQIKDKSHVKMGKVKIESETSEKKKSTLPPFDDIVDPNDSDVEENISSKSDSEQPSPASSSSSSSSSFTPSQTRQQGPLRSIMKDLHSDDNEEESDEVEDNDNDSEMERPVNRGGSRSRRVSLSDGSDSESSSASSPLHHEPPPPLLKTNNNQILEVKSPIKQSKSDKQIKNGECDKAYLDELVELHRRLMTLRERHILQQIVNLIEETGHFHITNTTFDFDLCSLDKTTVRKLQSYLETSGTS
Xi reactivation – activators of X-chromosome reactivation in mouse fibroblasts. AID 743238. activation, % at 7.58 µM. actives 0.055% (n = 360,000). XiGFP mouse fibroblasts, % GFP-positive cells imaging, 3 d; cells co-treated with 5-aza-dC sensitizer; scaled so ellipticine positive control = 100%;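 active = mean normalized replicate activation at least 10% and every replicate at or above 10%; inconclusive = only one of the two criteria met; inactive = mean below 10% and not all replicates reach 10%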;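 note: 0% = median of on-plate neutral control wells and 100% = ellipticine 6 µM median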
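Schedule: 3 d treatment, 15 min room-temperature fixation; system: 68-5-11 XiGFP fibroblast line; buffer or medium: DMEM plus 5-aza-dC sensitizer; control set: ellipticine 6 µM positive control; compound: one concentration, pinned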
EWS-Fli block – EWS/Fli transcriptional activity inhibition | A673 NR0B1-luciferase reporter, viability-normalised | inhibition, % at 12.6 µM | actives 0.67% (n = 350,000) | AID 651661;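 active = mean inhibition of at least 50% after viability correction, with every replicate also passing that limit; inconclusive = mean reaches 50% but only one of two replicates passes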;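 note: firefly luciferase signal divided by Alamar Blue viability fluorescence both relative to DMSO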
* = called active by the depositor; ? = inconclusive; . = not tested or not shown.

SMILES	PAX8 reporter	GSIS activator	PGC1a acetyl inh	MLL AF4-AF9 inh	Xi reactivation	EWS-Fli block
CO[C@H]1O[C@H](CO)[C@@H](OC(=O)Nc2ccccc2)[C@H](OC(=O)Nc2ccc3c(c2)OCO3)[C@@H]1OC(=O)Nc1ccc2c(c1)OCO2	.	.	-8	27*	.	-4
Cc1ccc(NC(=O)CC2S/C(=N/N=C/c3c[nH]c4ccccc34)NC2=O)cc1 (centres undefined)	.	60*	.	.	.	.
Cc1ccc(COc2ccccc2-c2cc(C(=O)N/N=C/c3cccnc3)[nH]n2)cc1	17	8	.	5	0	58*
O=C(CCN1CCOCC1)c1ccc2c(c1)OCCO2	.	48*	-6	.	.	.
C[C@@H]1CN([C@@H](C)CO)C(=O)c2cc(NC(=O)c3ccncc3)ccc2O[C@@H](C)CCCCO[C@H]1CN(C)Cc1ccc(C(=O)O)cc1	3	19	15	-3	0	-9
COc1ccc(NC(=O)Nc2ccc3c(c2)C(=O)N([C@@H](C)CO)C[C@H](C)[C@@H](CN(C)Cc2ccc(Cl)c(Cl)c2)OCCCC[C@@H](C)O3)cc1	34	9	5	2	0	3
CCc1ccc(OCC(=O)NC(=S)Nc2ccc(C(=O)O)cc2)cc1	0	20	-2	-1	0	7
O=C(NCCN1C(=O)S/C(=C\c2ccc(OC(F)F)cc2)C1=O)c1cnccn1	128*	-5	.	1	0	59*
CC(=O)Oc1ccc(OC(C)=O)c(SCCCCCCl)c1	15	4	.	-1	0	54*
N#Cc1ccc(-c2ccc(C3[C@@H]4CN(C(=O)C5CCCC5)C[C@H]3N4)cc2)cc1 (some centres undefined)	.	9	10	3	0	3
O=C(/C=C\c1cn(-c2ccccc2)nc1-c1ccccc1)Nc1nccs1	-13	47*	.	.	0	.
O=C1/C(=C/c2ccncc2)CCC/C1=C\c1ccncc1	71*	-24	78*	-9	0	71*
COc1ccccc1C(C)Nc1ccc(S(=O)(=O)N2CCN(C)CC2)cc1[N+](=O)[O-] (centres undefined)	3	-32	-9	28*	0	16
Cc1ccc(C)c(S(=O)(=O)N2CCCCC2CCNC(=O)C(=O)NC2CCCC2)c1 (centres undefined)	16	-12	1	1	0	5
C[C@@H]1CCCCO[C@H](CN(C)S(=O)(=O)c2cccs2)[C@@H](C)CN([C@@H](C)CO)C(=O)c2cc(NC(=O)C3CCCCC3)ccc2O1	.	-11	4	0	0	1
COC(=O)C1=C(C)N(Cc2cccc(C(F)(F)F)c2)C(=NCc2ccccc2C(F)(F)F)NC1c1cccc(C(F)(F)F)c1 (centres undefined)	2	.	.	.	1	15
CCOC(=O)c1cnc2ccccc2c1Nc1ccc(C(=O)O)cc1	-39	5	-2	0	0	-2
O=C(C1CCCC1)N1CCCCN2[C@H](CO)[C@H](c3ccc(-c4cccc(F)c4)cc3)[C@@H]2C1	-8	.	3	0	.	-2
C[C@@H]1CN([C@@H](C)CO)C(=O)c2cc(NC(=O)Nc3ccc(C(F)(F)F)cc3)ccc2O[C@@H](C)CCCCO[C@@H]1CN(C)Cc1ccccc1	79*	2	-7	-1	0	-3
O=C1c2ccccc2-c2onc3ccc(N4CCCC4)c1c23	10	6	-11	28*	0	12
C[C@@H]1CCCCO[C@H](CN(C)C(=O)Nc2cccc3ccccc23)[C@H](C)CN([C@@H](C)CO)C(=O)c2cc(NS(=O)(=O)c3ccc(Cl)cc3)ccc2O1	76*	8	-12	-4	0	13
C[C@@H]1CN([C@@H](C)CO)S(=O)(=O)c2ccc(-c3ccc(C#N)cc3)cc2O[C@@H]1CN(C)C(=O)CN(C)C	.	0	8	0	1	-8
COCC(=O)N(C)C[C@@H]1Oc2ncc(C#C[C@H](C)O)cc2C(=O)N([C@@H](C)CO)C[C@H]1C	.	20	9	-2	1	-6
COc1ccc(S(=O)(=O)Nc2cccc3c2O[C@@H](CN(C)C(=O)Nc2ccc(C(F)(F)F)cc2)[C@@H](C)CN([C@H](C)CO)C3=O)cc1	.	-33	-2	0	0	-10
O=C(CCl)N(c1ccccc1)C1CCCCC1	103*	0	10	0	0	35
SMILES	PAX8 reporter	GSIS activator	PGC1a acetyl inh	MLL AF4-AF9 inh	Xi reactivation	EWS-Fli block
Cc1c(NC(=O)c2cc(-c3cccc(Cl)c3)on2)c(=O)n(-c2ccccc2)n1C	13	-14	.	-1	0	-7
Cc1ccc(NC(=S)NCC2CCCO2)cc1C (centres undefined)	4	3	0	.	.	.
CC(=O)c1ccc(N=Nc2ccc(N(C)C)cc2)cc1	-157	11	-2	4	0	26
Cn1c(=Nc2ccc(N3CCOCC3)cc2)ccc2ccccc21	.	.	6	.	.	.
COc1ccccc1C(=O)N(CCC1CCCN1C)c1nc2ccccc2s1 (centres undefined)	-104	4	.	7	0	61*
NNC(=O)c1sc(-c2ccc(Cl)cc2)cc1N	-47	20	-8	2	19*	-43
Cc1nc(C(C)N(C)Cc2nc(-c3ccc4c(c3)OCO4)no2)c(C)s1 (centres undefined)	-92	-6	97*	0	?	-31
COc1ccc(S(=O)(=O)Nc2ccc3c(c2)C(=O)N([C@@H](C)CO)C[C@H](C)[C@@H](CN(C)Cc2ccc(Cl)c(Cl)c2)OCCCC[C@@H](C)O3)cc1	71*	-24	11	.	0	49
CCCN1C[C@H](C)[C@@H](OC)CN(C)C(=O)c2ccc(NC(=O)c3cccc(F)c3)cc2OC[C@H]1C	-19	-1	-12	45*	0	2
C[C@@H]1CCCCO[C@H](CN(C)S(=O)(=O)c2ccc(Cl)cc2)[C@@H](C)CN([C@@H](C)CO)C(=O)c2cc(NC(=O)Nc3ccc(F)cc3)ccc2O1	66*	36	15	2	0	6
CCOc1ccc(CCNC(=O)CSc2nn(-c3ccc(C)c(Cl)c3)c(=S)s2)cc1OCC	81*	6	0	0	0	19
CC(C)c1ccc(NC(=O)C[C@H]2CC[C@H]3[C@@H](COc4ccc(NC(=O)Nc5ccc(F)c(F)c5)cc4C(=O)N3C)O2)cc1	75*	.	20	-7	.	-1
COc1ccc(/C=N\NC(=O)c2cc(O)c(O)c(O)c2)cc1COc1ccc(C(=O)OCC(C)C)cc1	8	1	.	54*	0	12
C[C@@H]1CCCCO[C@@H](CN(C)S(=O)(=O)c2ccc(F)cc2)[C@H](C)CN([C@H](C)CO)C(=O)c2cc(NS(=O)(=O)c3cn(C)cn3)ccc2O1	2	-7	5	-1	0	3
